Source: ChEMBL document CHEMBL3421533, “The Discovery of Orally Bioavailable Tyrosine Threonine Kinase (TTK) Inhibitors: 3-(4-(heterocyclyl)phenyl)-1H-indazole-5-carboxamides as Anticancer Agents” (J Med Chem, 2015)
Active and inactive are the calls of the source. No cut-off for these calls is given here.

Tests used:
[1] = Cell cycle arrest in human HCT116 cells assessed as 16N cells at 0.5 uM measured at 48 hrs by flow cytometric analysis relative to control; format: functional, cell-based; conditions: HCT-116
In short: (§1)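 HCT116 cells in 6-well plates were exposed to compound or DMSO for 48 h at 37 °C, 5% CO₂. Cells were trypsinized, fixed in cold 70% ethanol and stained overnight at 4 °C with 50 μg/mL propidium iodide plus RNaseA. DNA content was read by flow cytometry, and 8N and 16N fractions were normalized to the DMSO control.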

[2] = test system: HCT-116; test: Induction of cytokinesis with gain or loss in chromosomes in human HCT116 cells at 500 nM after 28 hrs by DAPI-staining based fluorescence microscopic analysis; format: functional, cell-based
[3] = Cell cycle arrest in human HCT116 cells assessed as 8N cells at 0.1 uM measured at 48 hrs by flow cytometric analysis relative to control; format: functional, cell-based; conditions: HCT-116; in short: as §1
[4] = Cell cycle arrest in human HCT116 cells assessed as 8N cells at 0.5 uM measured at 48 hrs by flow cytometric analysis relative to control; format: functional, cell-based; conditions: HCT-116; in short: as §1
[5] = Cell cycle arrest in human HCT116 cells assessed as 8N cells at 0.05 uM measured at 48 hrs by flow cytometric analysis relative to control; format: functional, cell-based; conditions: HCT-116; in short: as §1
[6] = Cell cycle arrest in human HCT116 cells assessed as 8N cells at 1 uM measured at 48 hrs by flow cytometric analysis relative to control; format: functional, cell-based; conditions: HCT-116; in short: as §1
[7] = Induction of apoptosis in human HCT116 cells assessed as upregulation of phospho-H2AX level after 24 hrs; format: functional, cell-based; conditions: HCT-116
[8] = test system: HCT-116; test: Cytotoxicity against human HCT116 cells assessed as decrease in cell viability after 24 hrs; format: functional, cell-based
[9] = Induction of apoptosis in human HCT116 cells assessed as upregulation of p53 level after 24 hrs; format: functional, cell-based; conditions: HCT-116
[10] = Cell cycle arrest in human HCT116 cells assessed as 16N cells at 3 uM measured at 48 hrs by flow cytometric analysis relative to control; format: functional, cell-based; conditions: HCT-116; in short: as §1
[11] = Cell cycle arrest in human HCT116 cells assessed as 8N cells at 0.2 uM measured at 48 hrs by flow cytometric analysis relative to control; format: functional, cell-based; conditions: HCT-116; in short: as §1
[12] = Cell cycle arrest in human HCT116 cells assessed as 16N cells at 0.05 uM measured at 48 hrs by flow cytometric analysis relative to control; format: functional, cell-based; conditions: HCT-116; in short: as §1
[13] = test system: HCT-116; test: Induction of apoptosis in human HCT116 cells assessed as induction of PARP cleavage after 24 hrs; format: functional, cell-based
[14] = Cell cycle arrest in human HCT116 cells assessed as 16N cells at 0.2 uM measured at 48 hrs by flow cytometric analysis relative to control; format: functional, cell-based; conditions: HCT-116; in short: as §1
[15] = Cell cycle arrest in human HCT116 cells assessed as 16N cells at 0.1 uM measured at 48 hrs by flow cytometric analysis relative to control; format: functional, cell-based; conditions: HCT-116; in short: as §1
[16] = Cell cycle arrest in human HCT116 cells assessed as 16N cells at 1 uM measured at 48 hrs by flow cytometric analysis relative to control; format: functional, cell-based; conditions: HCT-116; in short: as §1
[17] = Cell cycle arrest in human HCT116 cells assessed as 8N cells at 3 uM measured at 48 hrs by flow cytometric analysis relative to control; format: functional, cell-based; conditions: HCT-116; in short: as §1
[18] = AUCinfinity in Sprague-Dawley rat at 5 mg/kg, po by LC-MS/MS analysis; format: ADME, organism-based; parameters: time infinity, dose 5 mg/kg, route oral; conditions: plasma
[19] = target: T1, Dual specificity protein kinase TTK (Homo sapiens, UniProt P33981); test: Inhibition of amino terminal GST-fused full length human TTK using His6-SUMO-TTK-N as substrate preincubated for 15 mins prior to ATP addition by indirect ELISA detection system
T1 sequence (P33981 whole entry): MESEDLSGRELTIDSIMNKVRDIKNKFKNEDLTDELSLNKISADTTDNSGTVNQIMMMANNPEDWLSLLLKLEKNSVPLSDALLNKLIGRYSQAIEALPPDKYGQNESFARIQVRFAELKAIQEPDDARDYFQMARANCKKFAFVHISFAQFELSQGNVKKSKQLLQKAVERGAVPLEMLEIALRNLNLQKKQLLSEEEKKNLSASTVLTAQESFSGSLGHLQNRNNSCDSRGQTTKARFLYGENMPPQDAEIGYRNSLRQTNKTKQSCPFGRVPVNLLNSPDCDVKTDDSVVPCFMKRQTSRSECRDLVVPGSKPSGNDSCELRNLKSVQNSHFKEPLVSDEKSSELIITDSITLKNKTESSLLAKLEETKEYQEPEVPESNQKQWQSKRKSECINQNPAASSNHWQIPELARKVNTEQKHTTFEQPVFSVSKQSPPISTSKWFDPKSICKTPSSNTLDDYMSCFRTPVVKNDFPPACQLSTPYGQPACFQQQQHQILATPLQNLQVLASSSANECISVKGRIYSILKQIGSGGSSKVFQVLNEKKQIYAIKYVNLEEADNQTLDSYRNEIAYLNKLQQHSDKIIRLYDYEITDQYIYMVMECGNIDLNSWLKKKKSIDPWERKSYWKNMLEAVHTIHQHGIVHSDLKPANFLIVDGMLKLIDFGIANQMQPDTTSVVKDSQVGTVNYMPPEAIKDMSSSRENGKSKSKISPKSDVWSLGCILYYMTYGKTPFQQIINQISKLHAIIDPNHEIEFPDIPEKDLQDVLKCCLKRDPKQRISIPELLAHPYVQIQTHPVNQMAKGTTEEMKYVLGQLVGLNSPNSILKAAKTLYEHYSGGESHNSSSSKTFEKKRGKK

[20] = test system: Liver microsome; test: Half life in rat liver microsomes at 1 uM by LC-MS analysis; format: ADME; conditions: microsomes, 1 µM
[21] = Cytotoxicity against human HCT116 cells after 5 days by sulforhodamine B assay; format: functional, HCT-116
In short: (§2)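 Cancer lines were seeded at 800–6000 cells per well according to growth rate, 24 h before compound overlay. After culture, cells were fixed in situ and stained with sulforhodamine B. GI50 values were derived by curve fitting.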

[22] = AUCinfinity in Sprague-Dawley rat at 1 mg/kg, iv by LC-MS/MS analysis; format: ADME, organism-based; parameters: time infinity, dose 1 mg/kg, route intravenous; conditions: plasma
[23] = (§3) AUCinfinity in athymic CD1 nude mouse at 10 mg/kg, po by LC-MS/MS analysis; format: ADME, organism-based, Plasma; parameters: time infinity, dose 10 mg/kg, route oral; conditions: athymic CD1 nude, plasma
[24] = target: Cytochrome P450 3A4 (Homo sapiens, UniProt P08684); test: Inhibition of human CYP3A4 using BFC as substrate preincubated for 10 mins followed by enzyme/substrate addition measured after 30 mins by fluorescence assay; format: ADME
[25] = Half life in Sprague-Dawley rat at 1 mg/kg, iv by LC-MS/MS analysis; format: ADME, organism-based; parameters: dose 1 mg/kg, route intravenous; conditions: in vivo
[26] = test system: MDA-MB-468; test: Cytotoxicity against human MDA-MB-468 cells after 5 days by sulforhodamine B assay; format: functional; in short: as §2
[27] = (§4) Half life in mouse liver microsomes at 1 uM by LC-MS analysis; format: ADME; conditions: liver microsomes
[28] = (§5) Cmax in athymic CD1 nude mouse at 10 mg/kg, po by LC-MS/MS analysis; format: ADME, organism-based; parameters: dose 10 mg/kg, route oral; conditions: athymic CD1 nude, in vivo
[29] = target: Aurora kinase B/Inner centromere protein (Homo sapiens, UniProt Q96GD4); test: Inhibition of AURKB/INCENP (unknown origin) preincubated for 15 mins prior to ATP addition by FRET-based homogenous assay; format: protein-complex assay
In short: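 The enzyme was AURKB/INCENP in a FRET-based homogeneous assay run to kit specifications, with ATP at 128 μM. […] Each IC50 came from a single determination, reported with its standard fitting error.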

[30] = Clearance in Sprague-Dawley rat at 1 mg/kg, iv by LC-MS/MS analysis; format: ADME, organism-based; parameters: dose 1 mg/kg, route intravenous; conditions: in vivo
[31] = Oral bioavailability in Sprague-Dawley rat at 5 mg/kg by LC-MS/MS analysis; format: ADME, organism-based; conditions: in vivo
[32] = Cytotoxicity against human OVCAR3 cells after 5 days by sulforhodamine B assay; format: functional, OVCAR-3
[33] = Antitumor activity against human HCT116 cells xenografted in athymic CD1 nude mouse assessed as tumor growth inhibition at 150 mg/kg, po qd administered for 21 days measured 3 times per week during compound dosing relative to vehicle-treated control; format: functional; conditions: HCT-116, 504 h, read-out: TGI
In short: (§6)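 HCT116 cells (5 million) were injected subcutaneously into the right flank of 6–8 week old female athymic CD-1 nude mice. At a mean tumor volume of 80–120 mm³, mice were randomized (n = 8). Dosing was oral, daily for 21 days, in 10% NMP/40% PEG400/50% DI water, at the MTD and ~2/3 MTD. Tumors were measured three times weekly, volume x²y/2, and TGI was taken against vehicle.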

[34] = test system: Mus musculus; test: as §3; format: ADME, organism-based, Plasma; parameters: time infinity, dose 10 mg/kg, route oral; conditions: in vivo
[35] = test system: Mus musculus; test: as §5; format: ADME, organism-based; parameters: dose 10 mg/kg, route oral; conditions: in vivo
[36] = Toxicity in po dosed athymic CD1 nude mouse assessed as body weight loss in excess 20% and deemed moribund administered as qd for 21 days measured 3 times per week during compound dosing; format: organism-based; conditions: in vivo
[37] = Antitumor activity against human HCT116 cells xenografted in athymic CD1 nude mouse assessed as tumor growth inhibition at 100 mg/kg, po qd administered for 21 days measured 3 times per week during compound dosing relative to vehicle-treated control; format: functional; conditions: HCT-116, 504 h, read-out: TGI; in short: as §6
[38] = test system: Liver; test: as §4; format: ADME; conditions: microsomes, 1 µM

Cytochrome P450 3A4, sequence (P08684 whole entry): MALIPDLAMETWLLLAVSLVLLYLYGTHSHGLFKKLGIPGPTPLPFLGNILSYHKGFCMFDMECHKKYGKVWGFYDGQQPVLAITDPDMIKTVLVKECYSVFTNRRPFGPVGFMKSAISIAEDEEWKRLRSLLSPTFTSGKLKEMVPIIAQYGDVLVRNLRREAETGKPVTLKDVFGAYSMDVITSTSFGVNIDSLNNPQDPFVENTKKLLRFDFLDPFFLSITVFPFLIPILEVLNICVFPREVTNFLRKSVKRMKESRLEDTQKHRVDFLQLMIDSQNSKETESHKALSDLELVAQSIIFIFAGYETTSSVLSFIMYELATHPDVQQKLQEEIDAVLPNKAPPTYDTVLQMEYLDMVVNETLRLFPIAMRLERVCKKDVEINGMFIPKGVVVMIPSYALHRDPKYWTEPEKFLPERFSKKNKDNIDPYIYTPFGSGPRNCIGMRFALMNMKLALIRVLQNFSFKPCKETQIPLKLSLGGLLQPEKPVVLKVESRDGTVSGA
Aurora kinase B/Inner centromere protein, sequence (Q96GD4 whole entry): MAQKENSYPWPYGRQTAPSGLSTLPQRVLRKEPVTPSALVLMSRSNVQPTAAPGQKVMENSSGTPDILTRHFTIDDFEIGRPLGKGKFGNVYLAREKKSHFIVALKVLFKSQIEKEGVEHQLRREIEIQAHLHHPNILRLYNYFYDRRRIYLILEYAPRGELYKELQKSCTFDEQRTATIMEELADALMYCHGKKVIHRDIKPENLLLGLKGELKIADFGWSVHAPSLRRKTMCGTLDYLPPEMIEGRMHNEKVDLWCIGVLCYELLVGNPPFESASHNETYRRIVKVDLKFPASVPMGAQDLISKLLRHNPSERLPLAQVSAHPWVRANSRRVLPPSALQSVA
Aurora kinase B/Inner centromere protein, sequence (Q9NQS7 whole entry, further chain): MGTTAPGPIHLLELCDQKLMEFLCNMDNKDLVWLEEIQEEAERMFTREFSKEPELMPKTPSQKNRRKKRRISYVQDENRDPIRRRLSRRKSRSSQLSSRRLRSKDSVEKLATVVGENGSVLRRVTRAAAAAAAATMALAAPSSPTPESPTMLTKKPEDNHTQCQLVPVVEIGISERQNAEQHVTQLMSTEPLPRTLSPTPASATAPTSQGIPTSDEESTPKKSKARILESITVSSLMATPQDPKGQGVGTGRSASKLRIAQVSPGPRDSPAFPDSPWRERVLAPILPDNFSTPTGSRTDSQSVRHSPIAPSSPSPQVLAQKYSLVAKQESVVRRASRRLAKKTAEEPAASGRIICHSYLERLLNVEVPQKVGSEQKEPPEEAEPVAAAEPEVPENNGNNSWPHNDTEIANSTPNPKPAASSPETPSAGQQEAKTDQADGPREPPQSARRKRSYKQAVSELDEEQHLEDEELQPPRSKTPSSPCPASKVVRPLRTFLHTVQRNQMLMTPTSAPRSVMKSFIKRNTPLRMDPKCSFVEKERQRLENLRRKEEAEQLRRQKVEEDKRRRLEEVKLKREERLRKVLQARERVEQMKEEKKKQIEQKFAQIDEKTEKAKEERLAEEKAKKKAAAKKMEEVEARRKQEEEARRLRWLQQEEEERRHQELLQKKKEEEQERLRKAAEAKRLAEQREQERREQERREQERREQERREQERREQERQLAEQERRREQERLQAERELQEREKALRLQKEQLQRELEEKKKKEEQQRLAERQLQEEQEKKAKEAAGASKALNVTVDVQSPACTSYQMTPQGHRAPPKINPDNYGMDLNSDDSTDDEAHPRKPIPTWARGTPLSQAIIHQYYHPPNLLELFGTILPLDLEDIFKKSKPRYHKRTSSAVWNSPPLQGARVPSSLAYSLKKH

| SMILES | AUC(0-inf) [18] | IC50 [19] | t1/2 [20] | GI50 [21] | AUC(0-inf) [22] | IC50 [24] | half-life [25] | GI50 [26] | IC50 [29] | clearance [30] | bioavailability [31] | GI50 [32] | further results |
| --- | --- | --- | --- | --- | --- | --- | --- | --- | --- | --- | --- | --- | --- |
| O=C(N[C@@H](c1ccccn1)C1CC1)c1ccc2[nH]nc(-c3ccc(N4[C@H]5CC[C@H]4CC(O)C5)cc3)c2c1 (stereo in doubt; 75) |  |  |  |  |  |  |  |  |  |  |  |  | Activity [1]: 2.7%; Activity [2]: Active; Activity [3]: 1.8%; Activity [4]: 8.3%; Activity [5]: 1%; Activity [6]: 7.9%; Activity [7]: Active; Activity [8]: Active; Activity [9]: Active; Activity [10]: 2.9%; Activity [11]: 5.8%; Activity [12]: 0%; Activity [13]: Active; Activity [14]: 1.4%; Activity [15]: 0.2%; Activity [16]: 2.3%; Activity [17]: 9.4% |
| O=C(N[C@H](c1ccccn1)C1CCCC1)c1ccc2[nH]nc(-c3ccc(N4[C@H]5CC[C@H]4CC(O)C5)cc3)c2c1 (stereo in doubt; 76) | 130 ng·h/mL | 4.3 nM | > 60 min | 8 nM | 190 ng·h/mL | 820 nM | 46.8 min | 20 nM | > 6300 nM | 91 mL/min/kg | 13% | 50 nM | AUC(0-inf) [23]: 2600 ng·h/mL; half-life at 1 µM [27]: > 60 min; Cmax [28]: 1500 ng/mL |
| O=C(N[C@H](c1ccccn1)C1CC1)c1ccc2[nH]nc(-c3ccc(N4[C@H]5CC[C@H]4CC(O)C5)cc3)c2c1 (stereo in doubt; 86) | 430 ng·h/mL | 1.6 nM |  |  | 360 ng·h/mL | 1700 nM | 54 min | 90 nM | 790 nM | 46 mL/min/kg | 24% | 170 nM | inhibition in vivo at 150 mg/kg [33]: 53%; AUC [34]: 1600 ng·h/mL; Cmax [35]: 800 ng/mL; MTD at 504 h [36]: 150 mg/kg; inhibition in vivo at 100 mg/kg [37]: 5% |
| O=C(N[C@H](c1ccccn1)C1CCCC1)c1ccc2[nH]nc(-c3ccc(N4[C@H]5CC[C@H]4CC(O)C5)cc3)c2c1 (stereo in doubt; 88) |  | 1.8 nM | 21 min | 38 nM |  | 800 nM |  | 74 nM | 6600 nM |  |  | 130 nM | t1/2 [38]: 35 min |
